Experiment [1] deals with T1, Butyrophilin subfamily 3 member A1 (Homo sapiens, UniProt O00481). Briefly: Binding affinity to butyrophilin 3A1 in human Vgamma9/Vdelta2 T-cells assessed as activation of Vgamma9/Vdelta2 T-cells by upregulation of CD69 and CD25 after 18 hrs. A digest of the protocol:
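Healthy-donor PBMC incubated 18 h with medium or titrated compound (up to 100 μM). TCR Vγ9+/Vδ2+ cells were gated and scored by flow cytometry for surface CD69 and CD25 upregulation versus medium control.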

Experiment [2] deals with T1, Butyrophilin subfamily 3 member A1. Briefly: Binding affinity to butyrophilin 3A1 in human Vgamma9/Vdelta2 T-cells assessed as activation of Vgamma9/Vdelta2 T-cell-mediated lysis of human T24 cells preincubated for 4 hrs followed by compound washout measured after 18 hrs. A digest of the protocol: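 T24 urinary bladder carcinoma cells (target) pulsed 4 h with 10 nM prodrug, medium, or 10 μM zoledronate. They were then cocultured 18 h with in vitro expanded Vγ9/Vδ2 T cells (effector) across target/effector ratios. Specific killing was scored by amine-reactive dead cell marker staining. Summary is at 1:10 target/effector, mean ± SD, n = 2, with one-way ANOVA.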
Target sequence in this assay (O00481 30-513 limits assumed): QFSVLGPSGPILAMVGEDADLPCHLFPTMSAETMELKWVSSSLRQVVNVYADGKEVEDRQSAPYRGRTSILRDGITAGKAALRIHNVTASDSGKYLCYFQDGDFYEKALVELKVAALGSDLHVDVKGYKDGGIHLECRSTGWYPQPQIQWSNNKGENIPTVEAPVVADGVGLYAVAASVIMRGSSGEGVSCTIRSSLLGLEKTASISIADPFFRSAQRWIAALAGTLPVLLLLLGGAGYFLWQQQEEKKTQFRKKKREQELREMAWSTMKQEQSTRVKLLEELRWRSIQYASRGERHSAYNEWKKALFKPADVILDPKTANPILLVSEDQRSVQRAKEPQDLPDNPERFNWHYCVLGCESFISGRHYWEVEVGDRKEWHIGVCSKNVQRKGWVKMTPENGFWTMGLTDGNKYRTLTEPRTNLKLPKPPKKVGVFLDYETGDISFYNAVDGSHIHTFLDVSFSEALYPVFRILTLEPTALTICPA

For experiment [3] the target is unchanged. Briefly: Binding affinity to butyrophilin 3A1 in human Vgamma9/Vdelta2 T-cells assessed as activation of Vgamma9/Vdelta2 T-cells by measuring levels of CD69 and CD25 at 10 uM after 18 hrs relative to control. A digest of the protocol: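 Human PBMC from healthy donors incubated 18 h with medium or compound (titrations up to 100 μM). Vγ9/Vδ2 T cells gated by TCR Vγ9 and Vδ2 expression. Surface CD69 and CD25 upregulation measured by flow staining and compared with medium control. n = 4–5 donors.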
Target sequence in this assay (O00481 30-513 limits assumed): as above

The species named for another experiment is Homo sapiens. Briefly: Upregulation of CD69/CD25 levels in human CD8-positive T cells expressing alpha-beta TCR. It counts as functional, cell-based. A digest of the protocol:
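Healthy-donor human PBMC incubated 18 h with medium or compound (range up to 100 μM). CD3+ CD8+ αβ T cells were gated and analysed by flow cytometry for cell-surface CD69 and CD25 upregulation.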

The target of experiment [4] is T1, Butyrophilin subfamily 3 member A1. Briefly: Ratio of ED50 for binding affinity to butyrophilin 3A1 in human Vgamma9/Vdelta2 T-cells for Vgamma9/Vdelta2 T-cell-mediated lysis of human T24 cells to EC50 for binding affinity to butyrophilin 3A1 for activation of Vgamma9/Vdelta2 T-cells.
Target sequence in this assay (O00481 30-513 limits assumed): as above
Experiment [5] has the same target. Briefly: Binding affinity to butyrophilin 3A1 in human Vgamma9/Vdelta2 T-cells assessed as activation of Vgamma9/Vdelta2 T-cells by measuring levels of CD69 and CD25 at 0.1 uM after 18 hrs relative to control. A digest of the protocol: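 Healthy-donor PBMC incubated 18 h with medium or titrated compound (up to 100 μM). TCR Vγ9+/Vδ2+ cells were gated and scored by flow cytometry for surface CD69 and CD25 upregulation versus medium control. EC50 was taken from titration curves, n = 4–5 donors.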
Target sequence in this assay (O00481 30-513 limits assumed): as above

The target is the same in experiment [6]. Briefly: Potency index, ratio of zoledronate EC50 to test compound EC50 for binding affinity to butyrophilin 3A1 in human Vgamma9/Vdelta2 T-cells assessed as activation of Vgamma9/Vdelta2 T-cells by upregulation of CD69 and CD25.
Target sequence in this assay (O00481 30-513 limits assumed): as above

SMILES strings stand for the structures. Calls of active or inactive are those of the source. No cut-off for these calls is given here.

Results on 7 molecules are retold here after ChEMBL document CHEMBL4118107, “Synthesis and Biological Evaluation of ( E)-4-Hydroxy-3-methylbut-2-enyl Phosphate (HMBP) Aryloxy Triester Phosphoramidate Prodrugs as Activators of Vγ9/Vδ2 T-Cell Immune Responses” (J Med Chem, 2018).

Usually EC50 stands for the concentration needed to bring the measured effect to its halfway point.

As to `O=P(O)(O)C(O)(Cn1ccnc1)P(=O)(O)O` [ZOLEDRONIC ACID], the EC50 in experiment [1] came out at 487 nM. In addition, in experiment [2], the ED50 was above 100000 nM. Moreover, the Activity in experiment [3] turned out to be 39.2%. In addition, the outcome in the experiment listed under Homo sapiens was inactive.
`C/C(=C\COP(=O)(N[C@@H](C)C(=O)OC(C)C)Oc1ccccc1)CO[Si](C)(C)C(C)(C)C` (some centres not stated): the EC50 in experiment [1] amounted to 10.6 nM. Also, the Ratio in experiment [4] stood at 7830. In experiment [2], the ED50 came to 83200 nM. Besides, the Activity in experiment [5] was 31%. In the experiment listed under Homo sapiens, the outcome was inactive.
On the same counts, the results for `COC(=O)[C@H](C)NP(=O)(OC/C=C(\C)CO[Si](C)(C)C(C)(C)C)Oc1ccccc1` (some centres not stated) are 1.38 nM, 21400, 29500 nM, 39% and “inactive”.
As to `C/C(=C\COP(=O)(N[C@@H](C)C(=O)OC(C)(C)C)Oc1ccccc1)CO[Si](C)(C)C(C)(C)C` (some centres not stated), the concentration for a half-maximal effect (EC50) in experiment [1] was 8.92 nM. The ED50 in experiment [2] was above 100000 nM. In experiment [5], the Activity came out at 29.9%. In the experiment listed under Homo sapiens, the outcome was inactive.
In the case of `C/C(=C\CO)CO[Si](C)(C)C(C)(C)C`, the result in experiment [1] was inactive.
Turning to `C/C(=C\COP(=O)(O)OP(=O)(O)O)CO`, the ED50 in experiment [2] was above 100000 nM. Besides, the outcome in the experiment filed under Homo sapiens was inactive.
Regarding `C/C(=C\COP(=O)(N[C@@H](C)C(=O)OCc1ccccc1)Oc1ccccc1)CO[Si](C)(C)C(C)(C)C` (some centres not stated), in experiment [1], the EC50 came out at 0.45 nM. The Ratio in experiment [4] is 12900. For the same molecule, the ED50 in experiment [2] was determined as 8510 nM. Also, in experiment [6], the Ratio EC50 amounted to 1080. For the same molecule, the Activity in experiment [5] amounted to 50.6%. Also, the result in the experiment listed under Homo sapiens was inactive.
